The list is not random: actives were taken first. Their share in the collection is about 4.3%.
CAL PDZ FP-1: blocks peptide binding to the human CAL PDZ domain; Q9HD26; inhibition, % at 24.9 µM; purified CAL PDZ, TMR-peptide fluorescence polarization, 1 h; 0.92% of 300,000 active; AID 602252;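 active means mean inhibition of at least 30% with at least half of replicates also reaching 30%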;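 further: 0% = DMSO neutral control and 100% = excess unlabeled competitor peptide PRC23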
ALR H2O2 inh: blocks human ALR sulfhydryl oxidase activity | P55789 | purified ALR, DTT oxidation, H2O2 HRP-luminol luminescence | inhibition, % (no concentration beside the values) | 3.8% of 290,000 active | AID 485317;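 active means mean replicate inhibition above about 79%, with every replicate also reaching it, limit read from the data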
Target sequence (P55789 whole entry, looked up): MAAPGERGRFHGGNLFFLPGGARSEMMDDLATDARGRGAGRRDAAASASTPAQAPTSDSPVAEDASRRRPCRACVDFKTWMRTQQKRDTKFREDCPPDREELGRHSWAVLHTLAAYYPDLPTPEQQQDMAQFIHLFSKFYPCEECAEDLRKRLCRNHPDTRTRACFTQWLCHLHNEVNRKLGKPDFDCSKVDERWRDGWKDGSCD
Rtt109 HAT inh: C. albicans Rtt109 histone acetyltransferase inhibition. Q5AAJ8. inhibition, % at 34.9 µM. purified Rtt109/Vps75, ThioGlo CoA-SH fluorescence, 4 h. AID 540336. 0.16% of 330,000 active;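 active means inhibition of at least 50% in every replicate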
Target sequence (Q5AAJ8 whole entry, looked up): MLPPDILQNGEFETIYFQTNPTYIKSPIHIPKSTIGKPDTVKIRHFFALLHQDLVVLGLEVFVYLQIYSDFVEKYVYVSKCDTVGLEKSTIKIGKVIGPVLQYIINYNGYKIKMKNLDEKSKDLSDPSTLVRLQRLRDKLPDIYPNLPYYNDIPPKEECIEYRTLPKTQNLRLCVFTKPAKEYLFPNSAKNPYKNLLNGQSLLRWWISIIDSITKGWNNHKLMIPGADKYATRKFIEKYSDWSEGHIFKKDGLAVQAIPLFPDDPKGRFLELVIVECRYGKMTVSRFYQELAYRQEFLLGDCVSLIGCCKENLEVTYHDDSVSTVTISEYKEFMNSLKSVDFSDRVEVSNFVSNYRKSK
CAL PDZ FP-2: inhibitors of human CAL PDZ peptide binding; 0.02% of 330,000 active; AID 504414; inhibition, % at 20 µM; Q9HD26; purified CAL PDZ, TMR-peptide fluorescence polarization, 1 h;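 active means highest replicate inhibition of at least 40%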;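 further: plate controls were DMSO neutral control wells for no effect and unlabeled competitor peptide control wells for full effect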
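material = purified tagged CAL PDZ domain construct (CerCALP) | compound dosing = 20 µM, one dose | times = 1 h at RT | measured by = fluorescence polarization from S- and P-plane intensities, G-factor corrected | read-out = inhibition from polarization loss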
Dyrk1A ADPGlo: Dyrk1A (rat) kinase inhibition; Q63470; ADP-Glo luminescence, NFATc1 peptide; inhibition, % at 12.5 µM; 0.43% of 310,000 active; AID 504441; in the data active means inhibition above about 50%;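 further: plate controls were vehicle with enzyme for no effect and no enzyme for full effect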
* marks the source's active call; other numbers are inactive results.

`O=C(NN1C(=O)/C(=C/c2cccc(O)c2)SC1=S)c1ccccc1O` gave CAL PDZ FP-1 5.5, ALR H2O2 inh 99.0*, Rtt109 HAT inh 30.8 and CAL PDZ FP-2 -1.9.
Screening Cc1occc1C(=O)NCCCCc1ccccc1 returned CAL PDZ FP-1 -4.9, ALR H2O2 inh 98.0*, Rtt109 HAT inh -0.6, CAL PDZ FP-2 -1.6 and Dyrk1A ADPGlo -1.2.
COc1cccc(-n2nnnc2S(C)(=O)=O)c1 was read as CAL PDZ FP-1 0.9, ALR H2O2 inh 98.8*, Rtt109 HAT inh 4.4, CAL PDZ FP-2 -0.4 and Dyrk1A ADPGlo 6.8.
For CC(=O)OCC1(C)CN(c2ccccc2)N(C(=O)c2ccc(C(C)(C)C)cc2)C1=O (centres undefined) the results were CAL PDZ FP-1 0.1, CAL PDZ FP-2 -2.3 and Dyrk1A ADPGlo -7.1.
For COc1ccccc1OCC(=O)OCC(=O)NC1CCCCC1 the results were CAL PDZ FP-1 -2.4, ALR H2O2 inh -4.6, Rtt109 HAT inh 0.9 and CAL PDZ FP-2 0.2.
CC1CC(C)CN(C2CCCCC2NS(=O)(=O)c2ccc(Cl)cc2)C1 (centres undefined) was read as ALR H2O2 inh -19.8, Rtt109 HAT inh 12.5 and CAL PDZ FP-2 0.6.
Cc1cc(N)ccc1-c1cc2ccccc2oc1=O was read as CAL PDZ FP-1 4.8, ALR H2O2 inh 98.5*, Rtt109 HAT inh -11.0, CAL PDZ FP-2 -2.6 and Dyrk1A ADPGlo 13.9.
O=[N+]([O-])CC1(n2nc3ccccc3n2)CCCCC1 was read as CAL PDZ FP-1 -0.6, Rtt109 HAT inh -5.0, CAL PDZ FP-2 -0.5 and Dyrk1A ADPGlo -2.1.
For CCN(C(=O)CN1C(=O)/C(=C/c2ccccc2F)SC1=S)C1CCS(=O)(=O)C1 (centres undefined) the results were CAL PDZ FP-1 75.3*, ALR H2O2 inh -13.1, Rtt109 HAT inh 0.2, CAL PDZ FP-2 0.1 and Dyrk1A ADPGlo 4.0.
Screening O=C(CCc1c[nH]c2ccccc12)NCCc1ccc(Cl)cc1 returned CAL PDZ FP-1 36.5*, Rtt109 HAT inh 7.3, CAL PDZ FP-2 -1.5 and Dyrk1A ADPGlo 10.2.
Screening CCN(C(=O)c1sc(N)c(C#N)c1C)C1CCCCC1 returned CAL PDZ FP-1 0.7, ALR H2O2 inh 95.6*, Rtt109 HAT inh 7.7, CAL PDZ FP-2 -0.4 and Dyrk1A ADPGlo 9.8.
O=C(CCc1c[nH]c2ccccc12)NCCc1ccccc1 was read as CAL PDZ FP-1 -3.0, ALR H2O2 inh -0.1, Rtt109 HAT inh 4.3, CAL PDZ FP-2 -0.9 and Dyrk1A ADPGlo 2.7.
Cc1ccc(NC(=O)C(SCC(=O)O)c2ccccc2)cc1C (centres undefined) was read as CAL PDZ FP-1 69.3*, Rtt109 HAT inh -3.2, CAL PDZ FP-2 -0.5 and Dyrk1A ADPGlo 5.6.
CCC1(c2ccc(Cl)cc2)NC(=S)N(c2ccccc2)N1 (centres undefined) was read as CAL PDZ FP-1 -5.6, ALR H2O2 inh 94.5*, Rtt109 HAT inh 4.7, CAL PDZ FP-2 -1.0 and Dyrk1A ADPGlo -0.3.
Screening CCn1c(C)nc2cc(C(=O)NNS(=O)(=O)c3ccc(C)c(C)c3)ccc21 returned CAL PDZ FP-1 -4.0, ALR H2O2 inh 81.0*, Rtt109 HAT inh 10.4 and Dyrk1A ADPGlo 5.4.
For O=C(c1ccc(OC2CCN(Cc3ccccc3O)CC2)cc1)N1CCCCC1 the results were CAL PDZ FP-1 -4.5, ALR H2O2 inh 1.1, Rtt109 HAT inh -3.1, CAL PDZ FP-2 -1.7 and Dyrk1A ADPGlo -0.6.
For CCCNc1c(NS(=O)(=O)c2c(F)c(F)c(F)c(F)c2F)c(=O)oc2ccccc12 the results were CAL PDZ FP-1 -0.5, ALR H2O2 inh -7.7, Rtt109 HAT inh -5.4, CAL PDZ FP-2 -1.2 and Dyrk1A ADPGlo 5.8.
COc1ccc2cc3cc(C(=O)NCc4cccnc4)oc3nc2c1 was read as CAL PDZ FP-1 1.3, ALR H2O2 inh -13.4, Rtt109 HAT inh 10.0, CAL PDZ FP-2 0.5 and Dyrk1A ADPGlo 30.8.
For O=C(COC(=O)CSCC(=O)N1CCCCC1)Nc1ccc(Cl)cc1 the results were CAL PDZ FP-1 -4.8, ALR H2O2 inh 88.9*, Rtt109 HAT inh -6.4, CAL PDZ FP-2 -1.1 and Dyrk1A ADPGlo 4.9.
`CCOC(=O)c1ccc(NC(=O)CSC2=NC(=O)C(CC)C(=O)N2)cc1` (centres undefined) gave ALR H2O2 inh 98.9*, Rtt109 HAT inh 8.2, CAL PDZ FP-2 -0.6 and Dyrk1A ADPGlo 3.2.
For O=C(c1ccc(NS(=O)(=O)c2cccs2)cc1)N1CCOCC1 the results were CAL PDZ FP-1 -2.3, ALR H2O2 inh -11.6, Rtt109 HAT inh -10.1, CAL PDZ FP-2 -2.4 and Dyrk1A ADPGlo -3.2.
`Cn1c(CO)cnc1SCC(=O)c1ccc(F)cc1` gave CAL PDZ FP-1 -2.4, Rtt109 HAT inh -6.9, CAL PDZ FP-2 -1.1 and Dyrk1A ADPGlo -1.4.
Screening NC(=O)N1CCC2(CC1)NC(=O)N(c1ccccc1)N2 returned CAL PDZ FP-1 1.7, ALR H2O2 inh -16.3, Rtt109 HAT inh 3.9, CAL PDZ FP-2 0.4 and Dyrk1A ADPGlo -0.2.
Screening Cc1ccc(-c2nc(CN(C)Cc3ccc4nccnc4c3)c(C)o2)s1 returned ALR H2O2 inh 1.5, Rtt109 HAT inh 1.6, CAL PDZ FP-2 -0.2 and Dyrk1A ADPGlo 3.5.
N#CC1=C(N)n2c(s/c(=C\c3ccco3)c2=O)=C(C#N)C1c1ccco1 (centres undefined) was read as CAL PDZ FP-1 -5.1, ALR H2O2 inh 46.0, Rtt109 HAT inh inconclusive, CAL PDZ FP-2 -3.3 and Dyrk1A ADPGlo -1.9.
CCN(CC)c1ccc(/C=N/NC(=O)OC)c(O)c1 was read as ALR H2O2 inh 98.5*, Rtt109 HAT inh 9.8, CAL PDZ FP-2 0.5 and Dyrk1A ADPGlo -10.5.
For Cc1ccccc1/C=N/Nc1nc2ccccc2[nH]1 the results were CAL PDZ FP-1 1.6, ALR H2O2 inh 72.9, CAL PDZ FP-2 0.1 and Dyrk1A ADPGlo 8.3.
`Cn1c(SCC(=O)N/N=C/C=C/c2ccco2)nc2ccccc21` gave CAL PDZ FP-1 -0.8, Rtt109 HAT inh 14.1, CAL PDZ FP-2 -3.5 and Dyrk1A ADPGlo -4.0.
Screening N#Cc1ccccc1CN1C(=O)S/C(=C/c2cccn2-c2ccc(C(=O)O)cc2)C1=O returned CAL PDZ FP-1 -7.3, ALR H2O2 inh 98.1*, Rtt109 HAT inh 14.1, CAL PDZ FP-2 -1.6 and Dyrk1A ADPGlo -0.2.
For Cc1cc(-c2nnc(CCC(=O)NC(Cc3ccccc3)c3ccccc3)o2)no1 (centres undefined) the results were CAL PDZ FP-1 -1.7, ALR H2O2 inh -4.1, CAL PDZ FP-2 -1.5 and Dyrk1A ADPGlo -6.7.
`C=CC[n+]1c(C)csc1Nc1ccc(C)cc1` gave CAL PDZ FP-1 -1.9, ALR H2O2 inh 98.9*, CAL PDZ FP-2 -1.7 and Dyrk1A ADPGlo -17.7.
COc1ccc(NC(=O)CSc2nnc(Cn3cnc4ccccc43)o2)cc1 was read as CAL PDZ FP-1 -3.0, ALR H2O2 inh -11.0, Rtt109 HAT inh 8.8, CAL PDZ FP-2 -2.0 and Dyrk1A ADPGlo -2.7.

Screens deposited in PubChem by Broad Institute.
